Paper PMC5586103 (Bioorganic & medicinal chemistry letters, 2015)
Each block holds one compound with its values, some of them ahead of it.

Tests used:
[1] = tested on: normal human fibroblasts (NHFB); experiment: SRB cytotoxicity assay in normal human fibroblasts; format: cell-based; conditions: Fibroblast, read-out: EC50 NHFB
NSCLC cell line H460 = experiment: SRB cytotoxicity assay in NSCLC cell line H460; format: cell-based; conditions: for cytoselective anti-cancer effects in H460 and H460TaxR cells (in words): single concentration 10 µM, SRB, H460 and H460TaxR versus NHFB
Outline: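 Sulforhodamine B (SRB) viability assay in H460 cells, run alongside drug-resistant H460TaxR and normal human fibroblasts (NHFB). The initial screen used a single test-compound concentration of 10 µM. DMSO served as the negative control, and viability in DMSO was set to 100%. Selected compounds were also tested across a range of doses in H460 and H460TaxR to give dose-dependent cytotoxicity.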

[2] = high throughput aqueous solubility assay; format: physicochemical; conditions: for aqueous solubility (in words): comparison within libraries

SMILES: CN(C)c1ccc(/C=C2/SC(=Nc3ccccc3)NC2=O)cc1 [Compound 1]
EC50 [1]: > 100 µM
cytoselective anti-cancer effects in H460 and H460TaxR cells (in words) (NSCLC cell line H460): good cytoselective anti-cancer effects

SMILES: CCN(CC)c1ccc(/C=C2/SC(Nc3ccccc3)=NC2=O)cc1 [Compound 2]
EC50 [1]: > 100 µM
cytoselective anti-cancer effects in H460 and H460TaxR cells (in words) (NSCLC cell line H460): good cytoselective anti-cancer effects

SMILES: O=C1N=C(Nc2ccccc2)S/C1=C/c1ccc(N2CCOCC2)cc1 [Compound 3]
EC50 [1]: > 100 µM

SMILES: CN1CCN(c2ccc(/C=C3/SC(Nc4ccccc4)=NC3=O)cc2)CC1 [Compound 4]
cytoselective anti-cancer effects in H460 and H460TaxR cells (in words) (NSCLC cell line H460): good cytoselective anti-cancer effects

SMILES: O=C1N=C(Nc2ccccc2)S/C1=C/c1ccc(N2CCNCC2)cc1 [Compound 5]
aqueous solubility (in words) [2]: largest improvement in aqueous solubility
EC50 [1]: > 100 µM
anti-cancer activity (in words) (NSCLC cell line H460; H460 and H460TaxR): reduced anticancer activity

SMILES: O=C1N=C(Nc2ccc(O)cc2)S/C1=C/c1ccc(N2CCNCC2)cc1 [Compound 10]
aqueous solubility (in words) [2]: largest improvement in aqueous solubility
anti-cancer activity (in words) (NSCLC cell line H460; H460 and H460TaxR): reduced anticancer activity

SMILES: CN(C)c1ccc(/C=C2/SC(=Nc3ccccc3Cl)NC2=O)cc1 [Compound 11]
cytoselective anti-cancer effects in H460 and H460TaxR cells (in words) (NSCLC cell line H460): good cytoselective anti-cancer effects

SMILES: CCN(CC)c1ccc(/C=C2/SC(Nc3ccccc3Cl)=NC2=O)cc1 [Compound 12]
cytoselective anti-cancer effects in H460 and H460TaxR cells (in words) (NSCLC cell line H460): good cytoselective anti-cancer effects

SMILES: Cc1ccccc1/N=C1\NC(=O)/C(=C\c2ccc(N(C)C)cc2)S1 [Compound 21]
cytoselective anti-cancer effects in H460 and H460TaxR cells (in words) (NSCLC cell line H460): good cytoselective anti-cancer effects

SMILES: CCN(CC)c1ccc(/C=C2/SC(Nc3ccccc3C)=NC2=O)cc1 [Compound 22]
cytoselective anti-cancer effects in H460 and H460TaxR cells (in words) (NSCLC cell line H460): good cytoselective anti-cancer effects

SMILES: Cc1ccccc1NC1=NC(=O)/C(=C\c2ccc(N3CCNCC3)cc2)S1 [Compound 25]
aqueous solubility (in words) [2]: largest improvement in aqueous solubility
anti-cancer activity (in words) (NSCLC cell line H460; H460 and H460TaxR): reduced anticancer activity

SMILES: CN(C)c1ccc(/C=C2/SC(N(c3ccccc3)c3ccccc3)=NC2=O)cc1 [Compound 26]
EC50 [1]: > 100 µM

SMILES: CCN(CC)c1ccc(/C=C2/SC(N(c3ccccc3)c3ccccc3)=NC2=O)cc1 [Compound 27]
EC50 [1]: > 100 µM

improvement in aqueous solubility ([2]; compared to compound 1): 5 fold
SMILES: CN(C)c1ccc(/C=C2/SC(N(C)c3ccccc3)=NC2=O)cc1 [Compound 31]
improvement in anti-cancer activity (EC50) (NSCLC cell line H460; H460 and H460TaxR, compared to compound 1): 10 fold
cytoselective anti-cancer effects in H460 and H460TaxR cells (in words) (NSCLC cell line H460): potent cytoselective anti-cancer activity

aqueous solubility (in words) [2]: did not improve solubility
SMILES: CCN(CC)c1ccc(/C=C2/SC(N(C)c3ccccc3)=NC2=O)cc1 [Compound 32]
EC50 [1]: > 100 µM
cytoselective anti-cancer effects in H460 and H460TaxR cells (in words) (NSCLC cell line H460): potent cytoselective anti-cancer activity

aqueous solubility (in words) [2]: significantly better
SMILES: CN(C1=NC(=O)/C(=C\c2ccc(N3CCOCC3)cc2)S1)c1ccccc1 [Compound 33]
EC50 [1]: > 100 µM
anti-cancer activity (in words) (NSCLC cell line H460; H460 and H460TaxR): weak anti-cancer effects

SMILES: CN1CCN(c2ccc(/C=C3/SC(N(C)c4ccccc4)=NC3=O)cc2)CC1 [Compound 34]
anti-cancer activity (in words) (NSCLC cell line H460; H460 and H460TaxR): weak anti-cancer effects

SMILES: CN(C1=NC(=O)/C(=C\c2ccc(N3CCNCC3)cc2)S1)c1ccccc1 [Compound 35]
anti-cancer activity (in words) (NSCLC cell line H460; H460 and H460TaxR): weak anti-cancer effects
